Measured values: ChEMBL document CHEMBL1121799, “Beta-adrenoceptor stimulant properties of amidoalkylamino-substituted 1-aryl-2-ethanols and 1-(aryloxy)-2-propanols” (1981)

What was measured:
Canis familiaris [1] = organism: Canis familiaris; assay: Intrinsic sympathomimetic activity (ISA), calculated as the percent of maximum change in hind limb perfusion pressure (HLPP); format: functional, Canis lupus familiaris, Hindlimb
Procedure, shortened: (§1)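 Same anesthetized, ventilated dog preparation with a pump-perfused left hind limb. An isoproterenol curve was run first. About 45 min later, once HR and HLPP had returned to control, cumulative iv doses of test compound in saline were given. ISA is the maximum HR or HLPP change produced by the compound, expressed as a percentage of the isoproterenol maximum.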

Canis familiaris [2] = assay: Effective dose required for the maximum heart rate in anesthetized dogs.; format: functional; details: Canis lupus familiaris
Procedure, shortened: (§2)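 Anesthetized dogs on pentobarbital (20 mg/kg iv, then 2 mg/kg iv every 30 min), ventilated with 40% O2 in air. Left hind limb pump-perfused from the abdominal aorta, heparin 500 IU/kg iv. HR from a lead II ECG-driven cardiotachometer. Arterial pCO2 held at 34-42 mmHg and pH 7.35-7.43. Cumulative iv doses in saline. ED50 taken from dose-response curves of peak HR or HLPP change.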

Canis familiaris [3] = assay: Effective dose required for the maximum hind limb perfusion pressure(HLPP) in anesthetized dogs.; format: functional; details: Canis lupus familiaris, Hindlimb; procedure, shortened: as §2
Canis familiaris [4] = organism: Canis familiaris; assay: Intrinsic sympathomimetic activity (ISA, calculated as the percent of maximum change in heart rate (HR); format: functional, Canis lupus familiaris; procedure, shortened: as §1
Canis familiaris [5] = organism: Canis familiaris; assay: Selectivity is expressed as the ratio of ED50 on hind limb perfusion pressure to the ED50 on heart rate; format: functional, Canis lupus familiaris
Procedure, shortened: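 Cardioselectivity is the ratio of ED50 for HLPP to ED50 for HR. Both come from cumulative iv dose-response curves in pentobarbital-anesthetized dogs with a pump-perfused hind limb and a cardiotachometer reading HR.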

| Structure (SMILES) | ISA (Canis familiaris [1]) | ED50 (Canis familiaris [2]) | ED50 (Canis familiaris [3]) | ISA (Canis familiaris [4]) | Selectivity (Canis familiaris [5]) |
| --- | --- | --- | --- | --- | --- |
| O=C(NCCNCC(O)COc1ccc(O)c(CO)c1)Nc1ccccc1.O=C(O)C(=O)O (centres undefined) | 32% | 0.045 µmol/kg | 0.112 µmol/kg | 42% | 2.5 |
| CC(C)C(=O)NCCNCC(O)COc1ccc(O)c(CO)c1.O=C(O)C(=O)O (centres undefined) | 30% | 0.043 µmol/kg | 0.27 µmol/kg | 26% | 6.3 |
| CC(C)NCC(O)COc1ccc(O)c(CO)c1.O=C(O)C(=O)O (centres undefined) | 55% | 0.067 µmol/kg | 0.098 µmol/kg | 44% | 1.5 |
| CC(C)C(=O)NCCNCC(O)c1cc(O)cc(O)c1.O=C(O)C(=O)O (centres undefined) | 100% | 0.035 µmol/kg | 0.105 µmol/kg | 89% | 3 |
| O=C(NCCNCC(O)COc1cccc(O)c1)Nc1ccccc1.O=C(O)C(=O)O (centres undefined) | 0% | 0.009 µmol/kg | > 1.5 µmol/kg | 21% | >170 |
| O=C(NCCNCC(O)COc1ccc(O)cc1)Nc1ccccc1.O=C(O)C(=O)O (centres undefined) | 45% | 0.058 µmol/kg | 0.165 µmol/kg | 52% | 2.8 |
| CC(C)C(=O)NCCNCC(O)COc1ccc(O)cc1.O=C(O)C(=O)O (centres undefined) | 40% | 0.02 µmol/kg | 0.078 µmol/kg | 30% | 3.9 |
| CC(C)NCC(O)COc1cc(O)cc(O)c1.O=C(O)C(=O)O (centres undefined) | 25% | 0.012 µmol/kg | 0.012 µmol/kg | 32% | 1 |
| O=C(NCCNCC(O)c1ccc(O)c(O)c1)Nc1ccccc1.O=C(O)C(=O)O (centres undefined) | 100% | 0.0009 µmol/kg | 0.0054 µmol/kg | 100% | 6 |
| CC(C)NCC(O)COc1ccc(O)c(O)c1.O=C(O)C(=O)O (centres undefined) | 100% | 0.0012 µmol/kg | 0.0012 µmol/kg | 100% | 1 |
| CC(C)C(=O)NCCNCC(O)c1ccc(O)c(O)c1.O=C(O)C(=O)O (centres undefined) | 100% | 0.0025 µmol/kg | 0.006 µmol/kg | 84% | 2.4 |
| O=C(NCCNCC(O)c1cc(O)cc(O)c1)Nc1ccccc1.O=C(O)C(=O)O (centres undefined) | 100% | 0.755 µmol/kg | 0.755 µmol/kg | 80% | 1 |
| O=C(NCCNCC(O)COc1ccc(O)c(O)c1)Nc1ccccc1.O=C(O)C(=O)O (centres undefined) | 100% | 0.0041 µmol/kg | 0.1 µmol/kg | 80% | 24.4 |
| CC(C)C(=O)NCCNCC(O)c1ccc(O)c(CO)c1.O=C(O)C(=O)O (centres undefined) | 100% | 0.077 µmol/kg | 0.152 µmol/kg | 85% | 2 |
| O=C(NCCNCC(O)COc1cc(O)cc(O)c1)Nc1ccccc1.O=C(O)C(=O)O (centres undefined) | 0% | 0.041 µmol/kg | > 5.5 µmol/kg | 28% | >135 |
| CC(C)C(=O)NCCNCC(O)COc1cc(O)cc(O)c1.O=C(O)C(=O)O (centres undefined) | 18% | 0.019 µmol/kg | 0.016 µmol/kg | 19% | 0.8 |
| CC(C)C(=O)NCCNCC(O)c1cccc(O)c1.O=C(O)C(=O)O (centres undefined) | 75% | 0.038 µmol/kg | 0.132 µmol/kg | 75% | 3.5 |
| O=C(NCCNCC(O)c1ccc(O)cc1)Nc1ccccc1.O=C(O)C(=O)O (centres undefined) | 70% | 0.098 µmol/kg | 0.228 µmol/kg | 71% | 2.3 |

| Structure (SMILES) | ISA (Canis familiaris [1]) | ED50 (Canis familiaris [2]) | ED50 (Canis familiaris [3]) | ISA (Canis familiaris [4]) | Selectivity (Canis familiaris [5]) |
| --- | --- | --- | --- | --- | --- |
| CC(C)C(=O)NCCNCC(O)COc1ccc(O)c(O)c1.O=C(O)C(=O)O (centres undefined) | 100% | 0.0016 µmol/kg | 0.0016 µmol/kg | 100% | 1 |
| O=C(NCCNCC(O)c1ccc(O)c(CO)c1)Nc1ccccc1.O=C(O)C(=O)O (centres undefined) | 88% | 0.038 µmol/kg | 0.304 µmol/kg | 76% | 8 |
| COCCNC(=O)NCCNCC(O)COc1ccc(O)cc1.O=C(O)C(=O)O (centres undefined) | 58% | 0.021 µmol/kg | 0.052 µmol/kg | 74% | 2.5 |
| O=C(NCCO)NCCNCC(O)COc1ccc(O)cc1.O=C(O)C(=O)O (centres undefined) | 49% | 0.077 µmol/kg | 0.236 µmol/kg | 69% | 3.1 |
| CC(C)NC(=O)NCCNCC(O)COc1ccc(O)cc1.O=C(O)C(=O)O (centres undefined) | 26% | 0.235 µmol/kg | 0.193 µmol/kg | 60% | 0.8 |
| O=C(O)C(=O)O.O=S(=O)(NCCNCC(O)COc1ccc(O)cc1)c1ccccc1 (centres undefined) | 45% | 0.074 µmol/kg | 0.055 µmol/kg | 55% | 0.7 |
| COCCN(C)C(=O)NCCNCC(O)COc1ccc(O)cc1.O=C(O)C(=O)O (centres undefined) | 0% | 0.012 µmol/kg | > 3 µmol/kg | 27% | >250 |
| O=C(O)C(=O)O.O=S(=O)(NCCNCC(O)COc1ccc(O)cc1)Nc1ccccc1 (centres undefined) | 79% | 0.018 µmol/kg | 0.052 µmol/kg | 92% | 2.9 |
| CC(C)C(=O)NCCNCC(O)c1ccc(O)cc1.O=C(O)C(=O)O (centres undefined) | 82% | 0.056 µmol/kg | 0.071 µmol/kg | 90% | 1.3 |
| CN(C)C(=O)NCCNCC(O)COc1ccc(O)cc1.O=C(O)C(=O)O (centres undefined) | 0% | 0.024 µmol/kg | > 1 µmol/kg | 29% | >40 |
| CC(C)NCC(O)COc1cccc(O)c1.O=C(O)C(=O)O (centres undefined) | 33% | 0.018 µmol/kg | 0.067 µmol/kg | 57% | 3.7 |
| O=C(NCCNCC(O)c1cccc(O)c1)Nc1ccccc1.O=C(O)C(=O)O (centres undefined) | 55% | 0.143 µmol/kg | 0.286 µmol/kg | 42% | 2 |
| Cl.O=C(NCCNCC(O)COc1ccc(O)cc1)N(CCO)CCO (centres undefined) | 42% | 0.145 µmol/kg | 2.33 µmol/kg | 41% | 16 |
| CN(CCO)C(=O)NCCNCC(O)COc1ccc(O)cc1.Cl (centres undefined) | 48% | 0.037 µmol/kg | 1.17 µmol/kg | 43% | 33 |
| Cl.O=C(NCCNCC(O)COc1ccc(O)cc1)NCc1ccccc1 (centres undefined) | 70% | 0.019 µmol/kg | 0.081 µmol/kg | 80% | 4.3 |
| NC(=O)NCCNCC(O)COc1ccc(O)cc1 (centres undefined) | 50% | 0.078 µmol/kg | 0.134 µmol/kg | 92% | 1.7 |
| CC(C)NC[C@H](O)COc1ccc(O)cc1 [PRENALTEROL] | 31% | 0.031 µmol/kg | 0.006 µmol/kg | 56% | – |
